Experimental data taken from ChEMBL document CHEMBL1128210, “Structure-activity relationship of omeprazole and analogues as Helicobacter pylori urease inhibitors” (J Med Chem, 1995).

How the values were obtained:
[1] = tested on: Helicobacter pylori; assay: Urease activity in wild type H pylori, CCUG 15818, at 100 uM
Method in brief: (§1)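 CCUG 15818 grown 3 days at 37 °C microaerophilic on Columbia blood agar, washed three times in PBS at assay pH, set to A560 0.3. Cells preincubated with compound (MeOH or DMSO, ≤1% solvent) for 30 min at 37 °C, then mixed 1:1 with 200 mM urea for 10 min. Ammonia read by nitroprusside-catalysed phenol–hypochlorite at A650 against (NH4)2SO4. Compound colour blank subtracted; expressed as % of control.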

[2] = tested on: Helicobacter pylori; assay: Urease activity was determined in wild type-H pylori, CCUG 15818, at a concentration of 1 uM; method in brief: as §1
[3] = Relative retention time of the compound; type: ADME
[4] = tested on: Helicobacter pylori; assay: Urease activity in H pylori, CCUG 15818, at 10 uM; method in brief: as §1
[5] = pKa value of the compound (benzimidazole ring substitutions dependent); type: physicochemical; details: read-out: pKabz
[6] = pKa value of the compound (pyridine ring substitutions dependent); type: physicochemical; details: read-out: pKapy
[7] = Half life at pH 7 is a measure of the rate by which the compound is converted to the active species; type: ADME; details: buffer
[8] = tested on: Helicobacter pylori; assay: Urease activity was determined in wild type-H pylori, CCUG 15818, at a concentration of 100 nM
Method in brief: (§2)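 Washed whole cells grown 3 days at 37 °C under microaerophilic conditions, resuspended in PBS at assay pH to A560 = 0.3. Compound (in MeOH or DMSO, ≤1% solvent) preincubated 30 min at 37 °C with shaking. 200 mM urea added 1:1; stopped after 10 min with phenol–nitroprusside/hypochlorite reagents, 15 min colour, A650 vs (NH4)2SO4 standard; percent of control.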

[9] = tested on: Helicobacter pylori; assay: Urease activity was determined in wild type-H pylori, CCUG 15818, at a concentration of 10 nM; method in brief: as §2
[10] = tested on: Helicobacter pylori; assay: Urease activity was determined in wild type-H pylori, CCUG 15818, at a concentration of 1 nM; method in brief: as §2
[11] = tested on: Helicobacter pylori; assay: Urease activity was determined in wild type-H pylori, CCUG 15818 in the presence of beta mercaptoethanol at a concentration of 10 uM
Method in brief: (§3)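 Intact CCUG 15818 cells (A560 0.3, washed in PBS) preincubated 30 min at 37 °C with compound at 1, 10 or 100 μM plus 100 μM β-mercaptoethanol. Urea was then added 1:1 from a 200 mM solution. After 10 min, ammonia was measured by indophenol (phenol–hypochlorite/nitroprusside) absorbance at 650 nm and expressed as % of control.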

[12] = tested on: Helicobacter pylori; assay: Urease activity was determined in wild type-H pylori, CCUG 15818 in the presence of beta mercaptoethanol at a concentration of 1 uM; method in brief: as §3
[13] = tested on: Helicobacter pylori; assay: Urease activity was determined in wild type-H pylori, CCUG 15818 in the presence of beta mercaptoethanol at a concentration of 100 uM; method in brief: as §3
[14] = Half life at pH 6 is a measure of the rate by which the compound is converted to the active species.; details: buffer
[15] = Relative retention time at pH 6; type: ADME; details: buffer
[16] = tested on: Helicobacter pylori; assay: Urease activity was determined in wild type-H pylori, CCUG 15818, at a concentration of 100 uM at pH 6
[17] = pKa value of the compound (pyridine ring substitutions dependent) at pH 6; type: physicochemical; details: read-out: pKapy
[18] = pKa value of the compound (benzimidazole ring substitutions dependent) at pH 6; type: physicochemical; details: read-out: pKabz
[19] = tested on: Helicobacter pylori; assay: Urease activity was determined in wild type-H pylori, CCUG 15818, at a concentration of 1 uM at pH 6
[20] = tested on: Helicobacter pylori; assay: Urease activity was determined in wild type-H pylori, CCUG 15818, at a concentration of 10 uM at pH 6

Compound | Urease activity (% of control) [1] | Urease activity (% of control) [2] | Log k'o [3] | Urease activity (% of control) [4] | pKa [5] | pKa [6] | half-life [7] | further results
COc1ccnc(C[S+]([O-])c2nc3c(F)cccc3[nH]2)c1 (configuration not stated) | 58% | 93% | 0.26 | 95% | 7.5 | 4.4 | 23 h | –
Cc1c(OCC(F)(F)F)ccnc1C[S+]([O-])c1nc2ccccc2[nH]1 (configuration not stated) [LANSOPRAZOLE] | 29% | 105% | 1.1 | 103% | 8.7 | 3.9 | 13 h | –
COc1ccnc(C[S+]([O-])c2nc3cc4c(cc3[nH]2)CCC4)c1C (configuration not stated) | 0% | 36% | 1.21 | 35% | 9.4 | 4.9 | 1.17 h | –
COc1ccnc(C[S+]([O-])c2nc3cc(F)c(F)cc3[nH]2)c1OC (configuration not stated) | – | – | 0.6 | – | 7.8 | 3.6 | 69 h | –
COc1ccnc(C[S+]([O-])c2nc3cc(CO)ccc3[nH]2)c1C (configuration not stated) | 32% | 72% | 0.18 | 38% | 8.6 | 4.7 | 1 h | –
COc1c(OCC2CC2)ccnc1C[S+]([O-])c1nc2cc(F)ccc2[nH]1 (configuration not stated) | 84% | 104% | 1.16 | 94% | 8.4 | 3.8 | 50 h | –
COc1ccc2[nH]c([S+]([O-])Cc3nccc(OC(C)C)c3C)nc2c1 (configuration not stated) | 0% | 86% | 1.22 | 35% | 8.9 | 5.1 | 1.5 h | –
NP(N)(=O)NC(=O)c1ccc(F)cc1 | – | – | – | – | – | – | – | Control [8]: 0%; Control [9]: 10%; Control [10]: 80%
COc1ccnc(C[S+]([O-])c2nc3cc(C(C)(C)C)ccc3[nH]2)c1C (configuration not stated) | 1% | – | 1.55 | 42% | 9.1 | 4.8 | 1 h | Control [11]: 95%; Control [12]: 105%; Control [13]: 106%
COc1ccnc(C[S+]([O-])c2nc3c(F)cc(F)cc3[nH]2)c1 (configuration not stated) | 80% | 106% | 0.09 | 89% | 7.6 | 4.1 | 32 h | –
COc1ccc2[nH]c([S+]([O-])Cc3ncc(C)c(OC)c3C)nc2c1 (configuration not stated) [OMEPRAZOLE] | 64% | 109% | 0.83 | 96% | 8.7 | 4 | 23 h | half-life [14]: 0.917 h; Log k'o [15]: 0.83; Control [16]: 28%; pKa [17]: 4; pKa [18]: 8.7; Control [19]: 115%; Control [20]: 88%
Cc1cc(C)c(C[S+]([O-])c2nc3cc(Cl)ccc3[nH]2)nc1C (configuration not stated) | 164% | 97% | – | 105% | – | – | – | –
COc1ccc2[nH]c(SCc3ncc(C)c(OC)c3C)nc2c1 | 99% | 109% | – | 101% | – | – | – | –
CCOc1ccnc(C[S+]([O-])c2nc3ccccc3[nH]2)c1C (configuration not stated) | 8% | 76% | 0.92 | 38% | 8.8 | 4.9 | 0.9 h | –
